Reference: ChEMBL document CHEMBL1147232, “An anxiolytic-like effect of Ginkgo biloba extract and its constituent, ginkgolide-A, in mice” (J Nat Prod, 2003)

Columns and labels:
Mus musculus [1] = assay: Anxiolytic-like activity in ddY mouse assessed as number of shuttle per hour at 10 mg/kg, po by discrete shuttle avoidance test; assay type: functional
Procedure, shortened: (§1)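 Male ddY mice (7 weeks, 33-36 g), pretrained and reused, showing stable baselines (150-250 shuttles/h, fewer than 10 shocks per session). Single oral dose immediately before a 60-min discrete shuttle avoidance session of 120 trials. Shuttles were full crossings of the chamber. Drug tests ran 3-4 days apart. Vehicle controls; n=10 per group; mean ± SEM; one- or two-way ANOVA with Student-Newman-Keuls.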

Mus musculus [2] = assay: Anxiolytic-like activity in ddY mouse assessed as number of shocks per hour at 10 mg/kg, po by discrete shuttle avoidance test; assay type: functional; procedure, shortened: as §1
Mus musculus [3] = assay: Anxiolytic-like activity in ddY mouse assessed as time spent in open-sided arms at 1 mg/kg, po for 7 days measured 24 hrs after final drug administration by elevated plus-maze test; assay type: functional
Procedure, shortened: (§2)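 Elevated plus-maze with two walled arms (6 × 30 × 10 cm); time (s) in the open-sided arms recorded 24 h after the last of daily oral doses given for the stated number of days. Male ddY mice, 7 weeks, drug-naive, used once. Mean ± SEM; ANOVA with Student-Newman-Keuls.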

Mus musculus [4] = assay: Anxiolytic-like activity in ddY mouse assessed as ambulatory activity at 1 mg/kg, po for 7 days measured 24 hrs after final drug administration assessed per 5 mins by tilting type ambulometer test; assay type: functional
Procedure, shortened: (§3)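 Male ddY mice (7 weeks, 33-36 g) dosed orally once daily (0.1 mL/10 g) for the stated number of days. Plus-maze 24 h after final dose, then ambulatory activity counted for 5 min on a tilting ambulometer immediately after. Animals used once; N per group as tabulated; mean ± SEM; ANOVA with Student-Newman-Keuls.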

Mus musculus [5] = assay: Anxiolytic-like activity in ddY mouse assessed as time spent in open-sided arms at 0.3 mg/kg, po for 7 days measured 24 hrs after final drug administration by elevated plus-maze test; assay type: functional
Mus musculus [6] = assay: Anxiolytic-like activity in ddY mouse assessed as ambulatory activity at 0.3 mg/kg, po for 7 days measured 24 hrs after final drug administration assessed per 5 mins by tilting type ambulometer test; assay type: functional
Mus musculus [7] = assay: Anxiolytic-like activity in ddY mouse assessed as time spent in open-sided arms at 1 mg/kg, po for 1 day measured after 1 hr by elevated plus-maze test; assay type: functional
Procedure, shortened: (§4)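 Elevated plus-maze with two walled arms (6 × 30 × 10 cm) and an 8 × 8 cm central platform; read-out is time (s) in the open-sided arms. 10 mice per group, each used once; mean ± SEM; one-way ANOVA with Student-Newman-Keuls.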

Mus musculus [8] = assay: Anxiolytic-like activity in ddY mouse assessed as ambulatory activity at 1 mg/kg, po for 1 day measured after 1 hr assessed per 5 mins by tilting type ambulometer test; assay type: functional
Procedure, shortened: (§5)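 Ambulatory activity counted for 5 min on a tilting ambulometer immediately after the maze. 10 mice per group; mean ± SEM; one-way ANOVA with Student-Newman-Keuls.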

Mus musculus [9] = assay: Anxiolytic-like activity in ddY mouse assessed as time spent in open-sided arms at 2 mg/kg, po for 1 day measured after 1 hr by elevated plus-maze test; assay type: functional; procedure, shortened: as §4
Mus musculus [10] = assay: Anxiolytic-like activity in ddY mouse assessed as ambulatory activity at 2 mg/kg, po for 1 day measured after 1 hr assessed per 5 mins by tilting type ambulometer test; assay type: functional; procedure, shortened: as §5
Mus musculus [11] = assay: Anxiolytic-like activity in ddY mouse assessed as time spent in open-sided arms at 2 mg/kg, po for 7 days measured 24 hrs after final drug administration by elevated plus-maze test; assay type: functional; procedure, shortened: as §2
Mus musculus [12] = assay: Anxiolytic-like activity in ddY mouse assessed as ambulatory activity at 2 mg/kg, po for 7 days measured 24 hrs after final drug administration assessed per 5 mins by tilting type ambulometer test; assay type: functional; procedure, shortened: as §3
Mus musculus [13] = assay: Anxiolytic-like activity in ddY mouse assessed as time spent in open-sided arms at 1 mg/kg, po for 2 days measured 24 hrs after final drug administration by elevated plus-maze test; assay type: functional; procedure, shortened: as §2
Mus musculus [14] = assay: Anxiolytic-like activity in ddY mouse assessed as ambulatory activity at 1 mg/kg, po for 2 days measured 24 hrs after final drug administration assessed per 5 mins by tilting type ambulometer test; assay type: functional; procedure, shortened: as §3
Mus musculus [15] = assay: Anxiolytic-like activity in ddY mouse assessed as time spent in open-sided arms at 1 mg/kg, po for 3 days measured 24 hrs after final drug administration by elevated plus-maze test; assay type: functional; procedure, shortened: as §2
Mus musculus [16] = assay: Anxiolytic-like activity in ddY mouse assessed as ambulatory activity at 1 mg/kg, po for 3 days measured 24 hrs after final drug administration assessed per 5 mins by tilting type ambulometer test; assay type: functional; procedure, shortened: as §3
Mus musculus [17] = assay: Anxiolytic-like activity in ddY mouse assessed as time spent in open-sided arms at 1 mg/kg, po for 4 days measured 24 hrs after final drug administration by elevated plus-maze test; assay type: functional
Mus musculus [18] = assay: Anxiolytic-like activity in ddY mouse assessed as pentobarbital-induced sleep time at 10 mg/kg, po administered 30 mins before pentobarbital challenge; assay type: functional
Procedure, shortened: (§6)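 Oral dose to male ddY mice 30 min before pentobarbital-Na 50 mg/kg ip. Sleep time is the interval between loss and recovery of righting reflex (s). Separate drug-naive mice, used once; 10 per group; mean ± SEM; one-way ANOVA with Student-Newman-Keuls.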

Mus musculus [19] = assay: Anxiolytic-like activity in ddY mouse assessed as pentobarbital-induced sleep time at 20 mg/kg, po administered 30 mins before pentobarbital challenge; assay type: functional; procedure, shortened: as §6
Mus musculus [20] = assay: Anxiolytic-like activity in ddY mouse assessed as number of shuttle per hour at 1 mg/kg, po administered 30 mins before test by discrete shuttle avoidance test; assay type: functional
Procedure, shortened: (§7)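 Well-trained male ddY mice with stable baselines (150-250 shuttles/h, under 10 shocks) had 60-min discrete shuttle avoidance sessions of 120 trials, dosed orally 30 min before. Shuttles and shocks per hour counted. Drug tests at 3-4 day intervals, mice reused; 10 mice per group; mean ± SEM; one-way ANOVA with Student-Newman-Keuls.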

Mus musculus [21] = assay: Anxiolytic-like activity in ddY mouse assessed as number of shocks per hour at 1 mg/kg, po administered 30 mins before test by discrete shuttle avoidance test; assay type: functional; procedure, shortened: as §7
Mus musculus [22] = assay: Anxiolytic-like activity in ddY mouse assessed as number of shuttle per hour at 5 mg/kg, po administered 30 mins before test by discrete shuttle avoidance test; assay type: functional; procedure, shortened: as §7
Mus musculus [23] = assay: Anxiolytic-like activity in ddY mouse assessed as number of shocks per hour at 5 mg/kg, po administered 30 mins before test by discrete shuttle avoidance test; assay type: functional; procedure, shortened: as §7
[24] = Half life in rat; assay type: ADME, organism-based; settings: in vivo
Mus musculus [25] = assay: Toxicity in ddY mouse assessed as induction of sedation at 20 mg/kg, po after 1 to 3 hrs; assay type: organism-based; set-up: dose 20 mg/kg, route oral; settings: in vivo
Mus musculus [26] = assay: Toxicity in ddY mouse assessed as induction of excitation at 20 mg/kg, po after 1 to 3 hrs; assay type: organism-based; set-up: dose 20 mg/kg, route oral; settings: in vivo
Mus musculus [27] = assay: Toxicity in ddY mouse assessed as induction of ataxia at 1 mg/kg, po after 1 to 3 hrs; assay type: organism-based; set-up: dose 1 mg/kg, route oral; settings: in vivo
Mus musculus [28] = assay: Toxicity in ddY mouse assessed as induction of muscle relaxation at 1 mg/kg, po after 1 to 3 hrs; assay type: organism-based; set-up: dose 1 mg/kg, route oral; settings: in vivo
Mus musculus [29] = assay: Toxicity in ddY mouse assessed as body weight gain after repeated administration; assay type: organism-based; settings: in vivo
Mus musculus [30] = assay: Anxiolytic-like activity in ddY mouse assessed as ambulatory activity at 1 mg/kg, po for 4 days measured 24 hrs after final drug administration assessed per 5 mins by tilting type ambulometer test; assay type: functional
Mus musculus [31] = assay: Anxiolytic-like activity in ddY mouse assessed as time spent in open-sided arms at 1 mg/kg, po for 5 days measured 24 hrs after final drug administration by elevated plus-maze test; assay type: functional; procedure, shortened: as §2
Mus musculus [32] = assay: Anxiolytic-like activity in ddY mouse assessed as ambulatory activity at 1 mg/kg, po for 5 days measured 24 hrs after final drug administration assessed per 5 mins by tilting type ambulometer test; assay type: functional; procedure, shortened: as §3
Mus musculus [33] = assay: Toxicity in ddY mouse at 1 to 2 mg/kg, po; assay type: organism-based; set-up: dose 1-2 mg/kg, route oral; settings: in vivo
Mus musculus [34] = assay: Anxiolytic-like activity in ddY mouse assessed as pentobarbital-induced sleep time at 0.5 mg/kg, po administered 30 mins before pentobarbital challenge; assay type: functional; procedure, shortened: as §6
Mus musculus [35] = assay: Anxiolytic-like activity in ddY mouse assessed as pentobarbital-induced sleep time at 1 mg/kg, po administered 30 mins before pentobarbital challenge; assay type: functional; procedure, shortened: as §6
Mus musculus [36] = assay: Anxiolytic-like activity in ddY mouse assessed as pentobarbital-induced sleep time at 2 mg/kg, po administered 30 mins before pentobarbital challenge; assay type: functional; procedure, shortened: as §6
Mus musculus [37] = assay: Anxiolytic-like activity in ddY mouse assessed as pentobarbital-induced sleep time at 5 mg/kg, po administered 30 mins before pentobarbital challenge; assay type: functional; procedure, shortened: as §6

In the case of Cn1c(=O)c2c(ncn2C)n(C)c1=O [CAFFEINE], the Activity (Mus musculus [1]) is reported as 428.9 and the Activity (Mus musculus [2]) is reported as 3.4.

With CN1C(=O)CN=C(c2ccccc2)c2cc(Cl)ccc21 [DIAZEPAM] the Activity (Mus musculus [3]) was 24.7 s and the Activity (Mus musculus [4]) was 43.1.

For CCOC(=O)c1ncn2c1CN(C)C(=O)c1cc(F)ccc1-2 [FLUMAZENIL], the Activity (Mus musculus [5]) was 5.5 s and the Activity (Mus musculus [6]) was 31.5.

C[C@@H]1C(=O)O[C@H]2C[C@@]34[C@H]5C[C@@H](C(C)(C)C)[C@]36[C@@H](OC(=O)[C@@H]6O)O[C@@]4(C(=O)O5)[C@]21O [GINKGOLIDE A] gave an Activity (Mus musculus [3]) of 18.6 s, an Activity (Mus musculus [4]) of 35.3 and an Activity (Mus musculus [7]) of 7.6 s. The Activity (Mus musculus [8]) was 39.1, the Activity (Mus musculus [9]) was 5.9 s and the Activity (Mus musculus [10]) was 35.4. The Activity (Mus musculus [11]) was 17.4 s, the Activity (Mus musculus [12]) was 29.5 and the Activity (Mus musculus [13]) was 10.5 s. For the same compound, the Activity (Mus musculus [14]) was 31.6, the Activity (Mus musculus [15]) was 12.7 s and the Activity (Mus musculus [16]) was 35.5. For the same compound, the Activity (Mus musculus [17]) was 17.8 s, the Activity (Mus musculus [18]) was 3690 s and the Activity (Mus musculus [19]) was 3490 s. It also gave an Activity (Mus musculus [20]) of 182.8, an Activity (Mus musculus [21]) of 1.6 and an Activity (Mus musculus [22]) of 162.9. The Activity (Mus musculus [23]) was 1.1, the half-life [24] was 1.5 h and the Activity (Mus musculus [25]) was “Non-toxic”. For the same compound, the Activity (Mus musculus [26]) was “Non-toxic”, the Activity (Mus musculus [27]) was “Non-toxic” and the Activity (Mus musculus [28]) was “Non-toxic”. For the same compound, the Activity (Mus musculus [29]) was “Non-toxic”, the Activity (Mus musculus [30]) was 40.1 and the Activity (Mus musculus [31]) was 17.8 s. For the same compound, the Activity (Mus musculus [32]) was 40.1, the Activity (Mus musculus [33]) was “Non-toxic” and the Activity (Mus musculus [34]) was 3270 s. It also gave an Activity (Mus musculus [35]) of 2830 s, an Activity (Mus musculus [36]) of 3510 s and an Activity (Mus musculus [37]) of 3694 s.
